# Calls of active or inactive are those of the source. No cut-off for these calls is given here.
# Molecular target: T1, Polyunsaturated fatty acid 5-lipoxygenase (Homo sapiens) (UniProt P09917)
# T1 sequence (whole entry): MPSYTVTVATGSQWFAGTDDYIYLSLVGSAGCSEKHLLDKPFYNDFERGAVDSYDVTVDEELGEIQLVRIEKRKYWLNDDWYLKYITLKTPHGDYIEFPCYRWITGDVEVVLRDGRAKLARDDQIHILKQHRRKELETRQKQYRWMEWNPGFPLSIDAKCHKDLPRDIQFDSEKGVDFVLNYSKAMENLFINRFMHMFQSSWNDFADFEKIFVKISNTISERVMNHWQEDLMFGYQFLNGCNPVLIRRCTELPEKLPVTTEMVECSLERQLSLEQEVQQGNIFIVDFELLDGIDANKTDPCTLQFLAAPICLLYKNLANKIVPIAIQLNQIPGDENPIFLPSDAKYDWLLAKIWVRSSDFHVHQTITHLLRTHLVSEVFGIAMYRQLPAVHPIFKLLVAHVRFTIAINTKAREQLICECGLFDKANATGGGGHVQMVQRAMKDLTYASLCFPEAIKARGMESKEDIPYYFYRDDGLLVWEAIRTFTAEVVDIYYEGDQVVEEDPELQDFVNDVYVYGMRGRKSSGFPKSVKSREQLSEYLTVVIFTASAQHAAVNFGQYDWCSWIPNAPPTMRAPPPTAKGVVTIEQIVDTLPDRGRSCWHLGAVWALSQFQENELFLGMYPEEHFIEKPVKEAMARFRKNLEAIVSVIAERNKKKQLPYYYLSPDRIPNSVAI
# Experiment: Inhibition of 5-LO in human PMNL cells at 10 uM relative to control
# Format: cell-based
# Set-up: scale not given: the % may be the effect or the level left
# In short: (§1)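 Freshly isolated human PMNL from leukocyte concentrates of healthy donors, 5 × 10⁶ cells/mL in PBS pH 7.4 with 1 mg/mL glucose and 1 mM CaCl₂. Preincubated with compound 15 min at RT, then stimulated with 2.5 µM A23187 plus 20 µM AA for 10 min at 37 °C. Stopped with methanol; LTB₄, its all-trans isomers and 5-H(P)ETE quantified by HPLC with PGB₁ internal standard.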
row,SMILES,Activity
1,CCCCCCCCC(Sc1nc(Cl)cc(Nc2cccc(C)c2C)n1)C(=O)O (stereo not given),7%
2,CCCCCCC(Sc1nc(Cl)cc(NCc2ccc(-c3ccccc3)cc2)n1)C(=O)O (stereo not given),3%
3,CCCCCCC(Sc1nc(Cl)cc(NCCOc2ccccc2)n1)C(=O)O (stereo not given),28%
4,CCCCCCC(Sc1nc(Cl)cc(NCCOc2ccccc2)n1)C(=O)OCC (stereo not given),37.1%
5,CCCCCC[C@@H](Sc1nc(Cl)cc(Nc2ccc(-c3ccc(C#N)cc3)cc2)n1)C(=O)O,2.8%
6,CCCCC(Sc1nc(OCCc2ccccc2)cc(OCCc2ccccc2)n1)C(=O)O (stereo not given),2.7%
7,CCCCCCC(Sc1nc(Cl)cc(NCc2ccc(-c3ccccc3)cc2)n1)C(=O)OCC (stereo not given),80.2%
8,CCCCCC[C@H](Sc1nc(Cl)cc(Nc2ccc(-c3ccc(C#N)cc3)cc2)n1)C(=O)O,2.8%
9,CCCCCCC(Sc1nc(Cl)cc(Nc2cc(OCC(F)(F)F)cc(OCC(F)(F)F)c2)n1)C(=O)O (stereo not given),8%
10,Cc1cccc(Nc2cc(Cl)nc(SC(C(=O)O)c3cccc4ccccc34)n2)c1C (stereo not given),16.8%
11,CCCCC(Sc1nc(OCCc2ccccc2)cc(OCCc2ccccc2)n1)C(=O)OCC (stereo not given),80.1%
12,O=C(O)CSc1nc(OCCc2ccccc2)cc(OCCc2ccccc2)n1,40.6%

# Molecular target: T2, Prostaglandin G/H synthase 1 (Ovis aries) (UniProt P05979)
# T2 sequence (whole entry): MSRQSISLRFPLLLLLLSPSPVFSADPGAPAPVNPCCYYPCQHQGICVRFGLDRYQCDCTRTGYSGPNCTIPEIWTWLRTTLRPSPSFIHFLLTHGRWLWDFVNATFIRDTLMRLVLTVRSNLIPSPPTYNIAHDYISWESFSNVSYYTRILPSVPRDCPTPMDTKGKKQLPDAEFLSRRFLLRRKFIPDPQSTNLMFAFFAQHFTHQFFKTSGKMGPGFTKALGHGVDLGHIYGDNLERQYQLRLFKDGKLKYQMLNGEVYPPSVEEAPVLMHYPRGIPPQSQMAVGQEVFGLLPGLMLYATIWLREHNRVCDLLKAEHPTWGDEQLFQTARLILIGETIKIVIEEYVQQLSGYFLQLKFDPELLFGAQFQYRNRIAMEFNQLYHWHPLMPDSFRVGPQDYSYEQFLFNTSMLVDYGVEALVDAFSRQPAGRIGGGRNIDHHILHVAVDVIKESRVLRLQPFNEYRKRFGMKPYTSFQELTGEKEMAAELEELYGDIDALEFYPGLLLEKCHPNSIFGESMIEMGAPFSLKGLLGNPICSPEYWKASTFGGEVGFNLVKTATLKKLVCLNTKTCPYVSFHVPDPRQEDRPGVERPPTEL
# Experiment: Inhibition of ovine COX1 assessed as remaining activity at 10 uM relative to control
# In short: (§2)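 Ovine COX-1 (50 units) or human recombinant COX-2 (20 units) in 100 mM Tris pH 8 with 5 mM glutathione, 5 µM hemoglobin and 100 µM EDTA. Compound preincubation 5 min at 4 °C, then prewarming 60 s at 37 °C. AA added at 5 µM for COX-1 or 2 µM for COX-2, reacted 5 min at 37 °C. 12-HHT extracted and quantified by HPLC. Mean ± SE, n = 3.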
row,SMILES,Activity
1,CCCCCCC(Sc1nc(Cl)cc(NCc2ccc(-c3ccccc3)cc2)n1)C(=O)O (stereo not given),67.3%
2,CCCCCCC(Sc1nc(Cl)cc(Nc2cc(OCC(F)(F)F)cc(OCC(F)(F)F)c2)n1)C(=O)O (stereo not given),40%
3,Cc1cccc(Nc2cc(Cl)nc(SC(C(=O)O)c3cccc4ccccc34)n2)c1C (stereo not given),42.2%

# Molecular target: T3, Prostaglandin E synthase (Homo sapiens) (UniProt O14684)
# T3 sequence (whole entry): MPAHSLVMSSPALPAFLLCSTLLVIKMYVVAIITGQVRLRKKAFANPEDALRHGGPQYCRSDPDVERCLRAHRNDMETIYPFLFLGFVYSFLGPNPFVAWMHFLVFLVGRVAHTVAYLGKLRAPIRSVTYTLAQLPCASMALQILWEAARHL
# Experiment: Inhibition of PGES1 in human A549 cell microsome assessed as PGE2 formation at 10 uM by cell-free assay relative to control
# Set-up: scale not given: the % may be the effect or the level left
# In short: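 Microsomes from A549 cells grown with IL-1β (1 ng/mL, 72 h), diluted in 0.1 M potassium phosphate pH 7.4 with 2.5 mM glutathione. Compound or DMSO added 15 min before PGH₂ (20 µM final). Reaction ran 1 min at 4 °C and was stopped with FeCl₂/citric acid. PGE₂ isolated by C18 SPE, then RP-HPLC with UV at 195 nm against 11β-PGE₂ internal standard.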
row,SMILES,Activity
1,CCCCCCCCC(Sc1nc(Cl)cc(Nc2cccc(C)c2C)n1)C(=O)O (stereo not given),29.8%
2,CCCCCCC(Sc1nc(Cl)cc(NCc2ccc(-c3ccccc3)cc2)n1)C(=O)O (stereo not given),21.8%
3,CCCCCCC(Sc1nc(Cl)cc(NCCOc2ccccc2)n1)C(=O)O (stereo not given),79.9%
4,CCCCCCC(Sc1nc(Cl)cc(NCCOc2ccccc2)n1)C(=O)OCC (stereo not given),80.7%
5,CCCCCC[C@@H](Sc1nc(Cl)cc(Nc2ccc(-c3ccc(C#N)cc3)cc2)n1)C(=O)O,36.8%
6,CCCCC(Sc1nc(OCCc2ccccc2)cc(OCCc2ccccc2)n1)C(=O)O (stereo not given),43.1%
7,CCCCCCC(Sc1nc(Cl)cc(NCc2ccc(-c3ccccc3)cc2)n1)C(=O)OCC (stereo not given),inactive
8,CCCCCC[C@H](Sc1nc(Cl)cc(Nc2ccc(-c3ccc(C#N)cc3)cc2)n1)C(=O)O,23%
9,CCCCC(Sc1nc(OCCc2ccccc2)cc(OCCc2ccccc2)n1)C(=O)OCC (stereo not given),inactive
10,O=C(O)CSc1nc(OCCc2ccccc2)cc(OCCc2ccccc2)n1,66.4%

# Molecular target: T4, Prostaglandin G/H synthase 1 (Ovis aries, UniProt P05979)
# T4 sequence (P05979 whole entry): T2 sequence (whole entry)
# Experiment: Inhibition of ovine COX1
# In short: as §2
row,SMILES,IC50
1,CCCCCCCCC(Sc1nc(Cl)cc(Nc2cccc(C)c2C)n1)C(=O)O (stereo not given),> 10 µM
2,CCCCCCC(Sc1nc(Cl)cc(NCc2ccc(-c3ccccc3)cc2)n1)C(=O)O (stereo not given),> 10 µM
3,CCCCCCC(Sc1nc(Cl)cc(NCCOc2ccccc2)n1)C(=O)O (stereo not given),> 10 µM
4,CCCCCCC(Sc1nc(Cl)cc(NCCOc2ccccc2)n1)C(=O)OCC (stereo not given),> 10 µM
5,CCCCCC[C@@H](Sc1nc(Cl)cc(Nc2ccc(-c3ccc(C#N)cc3)cc2)n1)C(=O)O,> 10 µM
6,CCCCC(Sc1nc(OCCc2ccccc2)cc(OCCc2ccccc2)n1)C(=O)O (stereo not given),> 10 µM
7,CCCCCCC(Sc1nc(Cl)cc(NCc2ccc(-c3ccccc3)cc2)n1)C(=O)OCC (stereo not given),> 10 µM
8,CCCCCC[C@H](Sc1nc(Cl)cc(Nc2ccc(-c3ccc(C#N)cc3)cc2)n1)C(=O)O,> 10 µM
9,CCCCC(Sc1nc(OCCc2ccccc2)cc(OCCc2ccccc2)n1)C(=O)OCC (stereo not given),> 10 µM
10,O=C(O)CSc1nc(OCCc2ccccc2)cc(OCCc2ccccc2)n1,> 10 µM

# Molecular target: T5, Prostaglandin G/H synthase 2 (Homo sapiens) (UniProt P35354)
# T5 sequence (whole entry): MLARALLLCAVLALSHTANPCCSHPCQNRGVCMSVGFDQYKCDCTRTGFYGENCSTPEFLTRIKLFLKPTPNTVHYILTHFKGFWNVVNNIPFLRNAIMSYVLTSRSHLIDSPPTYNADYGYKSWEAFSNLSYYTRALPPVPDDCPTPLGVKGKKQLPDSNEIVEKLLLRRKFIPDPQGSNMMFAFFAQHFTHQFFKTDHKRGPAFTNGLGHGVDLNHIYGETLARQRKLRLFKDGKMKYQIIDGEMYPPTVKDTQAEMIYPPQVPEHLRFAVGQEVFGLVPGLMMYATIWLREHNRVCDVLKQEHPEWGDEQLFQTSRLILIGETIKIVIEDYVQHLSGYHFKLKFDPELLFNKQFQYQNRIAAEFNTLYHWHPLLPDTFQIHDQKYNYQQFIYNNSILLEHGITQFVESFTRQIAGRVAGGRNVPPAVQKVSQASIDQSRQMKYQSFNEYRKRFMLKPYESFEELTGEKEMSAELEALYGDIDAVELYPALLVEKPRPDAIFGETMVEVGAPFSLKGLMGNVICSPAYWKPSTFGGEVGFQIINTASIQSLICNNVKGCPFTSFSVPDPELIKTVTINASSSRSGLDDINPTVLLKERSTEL
# Experiment: Inhibition of human recombinant COX2 assessed as remaining activity at 10 uM relative to control
# In short: as §2
row,SMILES,Activity
1,CCCCCCC(Sc1nc(Cl)cc(NCc2ccc(-c3ccccc3)cc2)n1)C(=O)O (stereo not given),61.3%
2,CCCCCCC(Sc1nc(Cl)cc(Nc2cc(OCC(F)(F)F)cc(OCC(F)(F)F)c2)n1)C(=O)O (stereo not given),70.4%
3,Cc1cccc(Nc2cc(Cl)nc(SC(C(=O)O)c3cccc4ccccc34)n2)c1C (stereo not given),32.5%

# Molecular target: T6, Polyunsaturated fatty acid 5-lipoxygenase (Homo sapiens, UniProt P09917)
# T6 sequence (P09917 whole entry): T1 sequence (whole entry)
# Experiment: Inhibition of 5-LO in PMNL cells
# Format: cell-based
# In short: as §1
row,SMILES,IC50
1,CCCCCCC(Sc1nc(Cl)cc(NCc2ccc(-c3ccccc3)cc2)n1)C(=O)O (stereo not given),1 µM
2,CCCCCCC(Sc1nc(Cl)cc(Nc2cc(OCC(F)(F)F)cc(OCC(F)(F)F)c2)n1)C(=O)O (stereo not given),1.5 µM
3,Cc1cccc(Nc2cc(Cl)nc(SC(C(=O)O)c3cccc4ccccc34)n2)c1C (stereo not given),5 µM

# Molecular target: T6, Polyunsaturated fatty acid 5-lipoxygenase
# Experiment: Inhibition of human recombinant 5-LO expressed in Escherichia coli by cell-free assay
# In short: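 Human 5-LO expressed in E. coli MV1190 (pT3-5LO) at 27 °C, partially purified from the 100000g lysate supernatant. Held in PBS pH 7.4 with 1 mM EDTA and 1 mM ATP with compound for 10 min at 4 °C, warmed 30 s at 37 °C, then started with 2 mM CaCl₂ plus 20 µM AA. After 10 min at 37 °C, stopped with cold methanol; products measured by HPLC.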
row,SMILES,IC50
1,CCCCCCC(Sc1nc(Cl)cc(NCc2ccc(-c3ccccc3)cc2)n1)C(=O)O (stereo not given),2 µM
2,CCCCCC[C@@H](Sc1nc(Cl)cc(Nc2ccc(-c3ccc(C#N)cc3)cc2)n1)C(=O)O,0.8 µM
3,CCCCCC[C@H](Sc1nc(Cl)cc(Nc2ccc(-c3ccc(C#N)cc3)cc2)n1)C(=O)O,1.5 µM
4,CCCCCCC(Sc1nc(Cl)cc(Nc2cc(OCC(F)(F)F)cc(OCC(F)(F)F)c2)n1)C(=O)O (stereo not given),3 µM

# Molecular target: T7, Prostaglandin G/H synthase 2 (Homo sapiens, UniProt P35354)
# T7 sequence (P35354 whole entry): T5 sequence (whole entry)
# Experiment: Inhibition of human recombinant COX2
# In short: as §2
row,SMILES,IC50
1,CCCCCCCCC(Sc1nc(Cl)cc(Nc2cccc(C)c2C)n1)C(=O)O (stereo not given),> 10 µM
2,CCCCCCC(Sc1nc(Cl)cc(NCc2ccc(-c3ccccc3)cc2)n1)C(=O)O (stereo not given),> 10 µM
3,CCCCCCC(Sc1nc(Cl)cc(NCCOc2ccccc2)n1)C(=O)O (stereo not given),> 10 µM
4,CCCCCCC(Sc1nc(Cl)cc(NCCOc2ccccc2)n1)C(=O)OCC (stereo not given),> 10 µM
5,CCCCCC[C@@H](Sc1nc(Cl)cc(Nc2ccc(-c3ccc(C#N)cc3)cc2)n1)C(=O)O,> 10 µM
6,CCCCC(Sc1nc(OCCc2ccccc2)cc(OCCc2ccccc2)n1)C(=O)O (stereo not given),> 10 µM
7,CCCCCCC(Sc1nc(Cl)cc(NCc2ccc(-c3ccccc3)cc2)n1)C(=O)OCC (stereo not given),> 10 µM
8,CCCCCC[C@H](Sc1nc(Cl)cc(Nc2ccc(-c3ccc(C#N)cc3)cc2)n1)C(=O)O,> 10 µM
9,CCCCC(Sc1nc(OCCc2ccccc2)cc(OCCc2ccccc2)n1)C(=O)OCC (stereo not given),> 10 µM
10,O=C(O)CSc1nc(OCCc2ccccc2)cc(OCCc2ccccc2)n1,> 10 µM
